An excerpt weighted towards active compounds, which were near 2.1% of everything screened.
GSTO1 counter: counter-screen for RBBP9 inhibitors: inhibitors of human GSTO1. actives 1.1% (n = 300,000). recombinant GSTO1, activity-based probe fluorescence polarization. P78417. inhibition, % at 5.96 µM. AID 1974;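 active = inhibition above the campaign mean inhibition plus 3 SD, cut at about 35% in these data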;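 note: 0% = GSTO1-1 with DMSO and 100% = wells lacking GSTO1-1 enzyme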
Apaf-1 inh: inhibitors of human Apaf-1 apoptosome | O14727 | reconstituted apoptosome caspase-3 activity, DEVD-Rh110 fluorescence | inhibition, % at 20 µM | actives 0.71% (n = 330,000); active = inhibition of at least 40% at 20 µM;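 note: plate controls were DMSO wells for no effect and DEVD-CHO caspase inhibitor wells for full effect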
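System: Apoptosome proteins | Medium: Hepes pH 7.5 with detergent and BSA | Also added: Cytochrome c trigger plus (Z-DEVD)2-Rh110 caspase-3 substrate | Incubation: 30 min compound preincubation, 50 min activation, room temperature | Detection: Rhodamine 110 fluorescence at Ex 480/Em 540 nm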
PP5 primary: inhibitors of human protein phosphatase 5 (PP5); P53041; actives 0.18% (n = 320,000); purified PP5c, OMFP substrate fluorescence; inhibition, % at 6.7 µM;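 active = inhibition above the campaign's mean inhibition across all tested compounds plus 3 SD, cut at about 9.5% in these data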;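 note: 0% = DMSO only and 100% = 100 µM cantharidin control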
TDP2 absorb: TDP2 (human) inhibition, absorbance primary screen; O95551; recombinant TDP2, T5PNP hydrolysis, p-nitrophenol absorbance 415 nm; inhibition, % at 12.8 µM; actives 0.34% (n = 370,000);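 active = inhibition above the mean of all tested compounds plus 3 SD, set per campaign, cut at about 25% in these data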;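 note: 0% = DMSO with enzyme and 100% = buffer with substrate but no TDP2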
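System: recombinant human TDP2 / Amount: 120 nM TDP2 per well / Also added: 5 mM T5PNP chromogenic substrate / Doses: 12.8 µM single point, 1% DMSO / Incubation: 2 h at 37 °C / Detection: p-Nitrophenol epi absorbance / Evaluation: % inhibition relative to enzyme-containing and enzyme-free wells / Repeats: singlicate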
PP1 counter: PP1-alpha (human) inhibition in PP5 counter-screen. actives 0.9% (n = 320,000). purified PP1alpha, OMFP fluorescence. AID 2235. P62136. inhibition, % at 6.7 µM;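 active = inhibition above the mean inhibition of all tested compounds plus 3 SD, computed separately for each screening campaign, cut at about 15% in these data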
Target sequence (P62136 whole entry, looked up): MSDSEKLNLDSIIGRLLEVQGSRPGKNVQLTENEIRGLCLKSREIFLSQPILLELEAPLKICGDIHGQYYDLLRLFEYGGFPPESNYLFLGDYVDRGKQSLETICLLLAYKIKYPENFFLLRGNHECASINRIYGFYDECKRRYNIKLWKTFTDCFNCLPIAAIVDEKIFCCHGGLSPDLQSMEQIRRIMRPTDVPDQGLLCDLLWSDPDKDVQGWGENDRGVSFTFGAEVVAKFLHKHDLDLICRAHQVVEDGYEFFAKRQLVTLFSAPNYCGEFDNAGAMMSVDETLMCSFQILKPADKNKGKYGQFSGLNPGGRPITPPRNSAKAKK
Active calls of the source: *; · = not tested or not shown.

SMILES	GSTO1 counter	Apaf-1 inh	PP5 primary	TDP2 absorb	PP1 counter
CC12CCC(c3c(C(=O)O)nn(-c4ccccc4)c31)C2(C)C (centres undefined)	4	-16	1	-10	17*
O=c1c2ccccc2n(Cc2ccco2)n1[C@@H](Cc1ccccc1)Cn1cc(C2CCCC2)nn1	·	·	·	11	·
Cc1ccc(Nc2nc(-c3sc(C)nc3C)cs2)cc1	8	16	5	-9	0
COc1ccc(C(=O)Nc2ccc(Cl)cc2C(=O)N2CCOCC2)cc1	1	0	-1	5	1
CN(C)c1ccc(NC(=O)CSc2nnc(-c3ccco3)c(-c3ccco3)n2)cc1	19	21	4	7	3
CC(=O)c1ccc(-c2ccc(/C=C(/Sc3n[nH]c(C)n3)C(=O)O)o2)cc1	-8	-10	2	5	16*
Cc1nc(-c2ccccn2)nc(SCC(=O)c2ccccc2)c1Cl	-4	7	2	-9	15*
CCCCNC(=O)C[C@H]1C[C@@]2(C(=O)OC)C(=C[C@H](C(C)C)O[C@@H]2C2CC2)N(CCC2=CCCCC2)C1=O	·	·	·	-14	·
Cc1cc(-c2ccccc2)n(-c2cc(N/N=C/c3ccccc3O)ncn2)n1	-4	·	4	-5	16*
Cc1ccc(C(=O)Nc2ccc(C(=O)N/N=C/c3ccncc3)cc2)cc1	-3	7	-1	·	16*
CCC(C)[C@H]1CNC(=S)N1CCc1cc(C(F)(F)F)cc(C(F)(F)F)c1 (some centres undefined)	-6	23	9.6*	1	3
O=[N+]([O-])c1ccccc1S(=O)(=O)NCCSCc1ccco1	·	4	4	-3	17*
CCc1nccn1CC(=O)c1ccc(O)c(O)c1	·	·	·	-9	·
CCc1ccc2c(c1)C(=O)C(=O)N2CC(=O)Nc1ccc(NC(=O)c2ccccn2)cc1	-15	17	3	-13	16*
C[C@H](CO)N1C[C@H](C)[C@H](CN(C)C(=O)Nc2cccc(F)c2)OCc2cnnn2CCCC1=O	·	·	·	7	·
CC(C)N1CCc2c(sc(NC(=O)C(F)(F)F)c2-c2nc3ccccc3s2)C1	·	·	·	-4	·
CC1=C(C)/C(=N\OS(=O)(=O)c2ccccc2)C=CC1=O	35*	0	-1	·	-3
Cc1cc(C)nc(SCNC(=O)c2ccc(F)cc2)n1	36*	-5	0	8	-4
Cc1ccc2nc(-c3ccc(NC(=O)CSc4nc(N)cc(=O)[nH]4)cc3)sc2c1	-33	-18	-2	-11	16*
O=C(N/N=C/c1cccc([N+](=O)[O-])c1)c1cccc2cc[nH]c12	3	-5	1	0	-2
CCOc1ccc(C(=O)Nc2nnc(S(=O)(=O)N(C)Cc3ccco3)s2)cc1	-42	6	0	-1	17*
O=C(CCCN1C(=O)/C(=C/c2ccccc2Cl)SC1=S)NNC(=O)c1ccccc1Cl	-3	21	4	6	17*
CCC(CC)NC(=O)Nc1cccc(C)c1C	5	-3	3	2	-3
CC1CCN(C(=O)Nc2ccc3nsnc3c2)CC1	4	2	3	12	-2
CCCCCCCCN1C(=O)[C@@H](CC(=O)NCc2ccc(OC)c(OC)c2)C[C@@]2(C(=O)OC)C1=C[C@H](C(C)(C)C)O[C@@H]2C	·	·	·	-1	·
SMILES	GSTO1 counter	Apaf-1 inh	PP5 primary	TDP2 absorb	PP1 counter
O=C(CN1C(=O)C2(OCCCO2)c2ccccc21)NCc1ccc(F)cc1	·	·	·	1	·
O=C1C=C(N2CCN(c3ccccn3)CC2)C(=O)c2c(O)ccc(O)c21	·	·	·	3	·
CCCCN(C)C(=O)CNc1nnnn1-c1ccccc1	·	·	·	-4	·
CCOC(=O)C(=O)Nc1cc(C)on1	-2	3	1	45*	-1
CCN1/C(=C/C=C/c2oc3ccc4ccccc4c3[n+]2CC)Oc2ccc3ccccc3c21	-34	76*	-1	·	49*
O=c1oc2c3c4c(cc2s1)CCCN4CCC3	51*	11	1	7	7
O=C(c1ccc(F)cc1)[C@@H]1[C@@H](C(=O)c2ccccc2)[C@@]2(C(=O)Nc3ccccc32)[C@H]2c3ccccc3C=CN12	7	73*	0	·	5
COC(=O)C1=C(C)N(Cc2cccc(C(F)(F)F)c2)C(=NCc2cc(OC)c(OC)c(OC)c2)NC1c1ccc(F)cc1 (centres undefined)	·	·	·	-7	·

Source: PubChem (several laboratories)
